Calls of active or inactive are those of the source. No cut-off for these calls is given here.

Data set [1] addresses Vasopressin V1a receptor (Homo sapiens) (UniProt P37288). As to the kind of experiment: Displacement of radioligand from Vasopressin V1A receptor. Conditions: concentration not given here.
Data set [2] concerns Mus musculus. As to the kind of experiment: Antidepressant activity in BALB/cJ mouse assessed as decrease in immobility at 3 mg/kg, po administered 30 mins prior to testing measured for 6 mins by forced swim test. The class given is functional, organism-based. On the set-up: dose 3 mg/kg. Put shortly: (§1)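 Male BALB/cJ mice, 8−10 weeks old, housed four per cage on a 12 h light−dark cycle. Drug in injectable water was given by oral gavage (10 mL/kg). After 30 min, each mouse was placed in a glass cylinder with 12 cm of ~23 °C water, and floating immobility was timed over a 6 min trial. Analysis was by ANOVA with Fisher's PLSD post hoc test.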

For data set [3], the system named is Plasma. As to the kind of experiment: Cmax in CD1 mouse plasma at 5 mg/kg, po at 10 mins. The class given is ADME, organism-based. On the set-up: dose 5 mg/kg, route oral. The conditions noted are these: in vivo. Put shortly:
(§2)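 Male CD-1 mice received a single oral gavage dose of 5 mg/kg. Drug levels were measured in brain and plasma over time; Cmax and Tmax were taken from the concentration−time profiles.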

In the next data set the test system is Brain. Description: Half life in CD1 mouse brain at 5 mg/kg, po. It counts as ADME, organism-based. More on the design: dose 5 mg/kg, route oral. The conditions noted are these: in vivo. The method, boiled down: (§3)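 Male CD-1 mice given a single oral gavage dose of 5 mg/kg; plasma and brain concentrations measured over time to derive half-lives, Cmax and Tmax.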

Data set [4] relates to Plasma. As to the kind of experiment: Tmax in CD1 mouse plasma at 5 mg/kg, po. The class given is ADME, organism-based. More on the design: dose 5 mg/kg, route oral. Conditions: in vivo. Put shortly:
as §3

Data set [5] has as its system Plasma. As to the kind of experiment: Half life in CD1 mouse plasma at 5 mg/kg, po. It counts as ADME, organism-based. On the set-up: dose 5 mg/kg, route oral. The conditions noted are these: in vivo. Put shortly:
as §3

The next data set deals with Nucleic Acid. As to the kind of experiment: Ratio of drug level in brain to plasma in CD1 mouse at 5 mg/kg, po. More on the design: dose 5 mg/kg, route oral. The class given is ADME, organism-based. The method, boiled down: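 Male CD-1 mice, single 5 mg/kg oral gavage dose; brain-to-plasma ratio calculated as Cmax-brain/Cmax-plasma.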
A short description of data set [6]: Cmax in CD1 mouse brain at 5 mg/kg, po at 30 mins. More on the design: dose 5 mg/kg, route oral. The class given is ADME, organism-based. Put shortly:
as §2

Data set [7] has as its target Alpha-1D adrenergic receptor (Homo sapiens) (UniProt P25100). Description: Inhibition of alpha1D adrenergic receptor at 10 uM by radioligand displacement assay. For orientation: Displacement assays read how much labelled ligand stays bound in the presence of the test substance.
The subject of data set [8] is Mus musculus. As to the kind of experiment: Antidepressant activity in BALB/cJ mouse assessed as decrease in immobility at 10 mg/kg, po administered 30 mins prior to testing measured for 6 mins by forced swim test. It counts as functional, organism-based. On the set-up: dose 10 mg/kg. The method, boiled down: as §1
Data set [9] has as its target Histamine H4 receptor (Homo sapiens) (UniProt Q9H3N8). Description: Displacement of [3H]Histamine from H4 histamine receptor at 10 uM.
Data set [10] concerns the target Muscarinic acetylcholine receptor M1 (Homo sapiens) (UniProt P11229). As to the kind of experiment: Displacement of [3H]QNB from M1 receptor at 10 uM.
The test system of data set [11] is Plasma. Description: Plasma protein binding in human at 10 uM. It counts as ADME, cell-free. The method, boiled down: (§4)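 Binding measured at 10 μM in human plasma and CD-1 mouse plasma; reported as mean percent bound.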
For data set [12], the target named is Histamine H3 receptor (Homo sapiens) (UniProt Q9Y5N1). As to the kind of experiment: Displacement of [3H]alpha-methylhistamine from H3 histamine receptor at 10 uM.
Chain of Histamine H3 receptor (Homo sapiens) (Q9Y5N1 whole entry): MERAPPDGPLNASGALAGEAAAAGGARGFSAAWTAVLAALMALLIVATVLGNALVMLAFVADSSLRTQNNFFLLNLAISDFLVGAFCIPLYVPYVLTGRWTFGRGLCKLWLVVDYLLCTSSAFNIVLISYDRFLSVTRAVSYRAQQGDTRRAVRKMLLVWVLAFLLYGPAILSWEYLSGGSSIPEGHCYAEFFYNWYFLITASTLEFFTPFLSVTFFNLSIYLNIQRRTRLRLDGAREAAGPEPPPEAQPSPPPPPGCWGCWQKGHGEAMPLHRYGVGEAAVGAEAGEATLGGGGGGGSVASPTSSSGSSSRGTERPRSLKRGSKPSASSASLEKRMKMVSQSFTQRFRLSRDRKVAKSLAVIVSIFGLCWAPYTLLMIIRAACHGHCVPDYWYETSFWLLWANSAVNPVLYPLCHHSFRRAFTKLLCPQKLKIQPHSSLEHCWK
Data set [13] deals with Plasma. Description: Plasma protein binding in CD1 mouse at 10 uM. The class given is ADME, cell-free. The method, boiled down:
as §4

Chain of Alpha-1D adrenergic receptor (Homo sapiens) (P25100 whole entry): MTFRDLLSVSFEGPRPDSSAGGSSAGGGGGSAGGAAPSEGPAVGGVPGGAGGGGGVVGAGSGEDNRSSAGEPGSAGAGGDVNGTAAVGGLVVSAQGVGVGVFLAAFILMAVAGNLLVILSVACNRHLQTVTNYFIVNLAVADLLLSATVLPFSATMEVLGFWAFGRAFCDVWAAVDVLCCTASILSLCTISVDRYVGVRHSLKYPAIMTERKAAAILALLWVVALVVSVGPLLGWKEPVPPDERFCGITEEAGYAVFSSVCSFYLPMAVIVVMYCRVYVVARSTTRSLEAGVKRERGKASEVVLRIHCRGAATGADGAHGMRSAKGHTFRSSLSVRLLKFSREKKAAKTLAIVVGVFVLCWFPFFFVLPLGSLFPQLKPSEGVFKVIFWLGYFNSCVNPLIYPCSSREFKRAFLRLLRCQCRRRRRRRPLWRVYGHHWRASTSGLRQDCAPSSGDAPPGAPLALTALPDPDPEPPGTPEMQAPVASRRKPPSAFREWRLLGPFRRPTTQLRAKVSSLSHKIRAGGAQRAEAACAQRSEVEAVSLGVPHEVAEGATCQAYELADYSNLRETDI
Chain of Vasopressin V1a receptor (Homo sapiens) (P37288 whole entry, looked up): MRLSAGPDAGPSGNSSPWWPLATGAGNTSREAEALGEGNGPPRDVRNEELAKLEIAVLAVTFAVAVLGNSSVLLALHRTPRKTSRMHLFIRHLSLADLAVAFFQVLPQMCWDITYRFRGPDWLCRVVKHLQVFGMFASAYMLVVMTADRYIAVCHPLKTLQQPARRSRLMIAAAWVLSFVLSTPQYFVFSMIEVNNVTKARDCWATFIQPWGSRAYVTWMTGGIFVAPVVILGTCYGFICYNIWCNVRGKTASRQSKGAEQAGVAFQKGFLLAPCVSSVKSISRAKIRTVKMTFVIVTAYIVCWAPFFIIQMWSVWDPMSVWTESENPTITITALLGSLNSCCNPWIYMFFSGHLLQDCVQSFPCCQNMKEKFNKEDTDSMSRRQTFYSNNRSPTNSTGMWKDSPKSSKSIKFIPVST
Chain of Muscarinic acetylcholine receptor M1 (Homo sapiens) (P11229 whole entry): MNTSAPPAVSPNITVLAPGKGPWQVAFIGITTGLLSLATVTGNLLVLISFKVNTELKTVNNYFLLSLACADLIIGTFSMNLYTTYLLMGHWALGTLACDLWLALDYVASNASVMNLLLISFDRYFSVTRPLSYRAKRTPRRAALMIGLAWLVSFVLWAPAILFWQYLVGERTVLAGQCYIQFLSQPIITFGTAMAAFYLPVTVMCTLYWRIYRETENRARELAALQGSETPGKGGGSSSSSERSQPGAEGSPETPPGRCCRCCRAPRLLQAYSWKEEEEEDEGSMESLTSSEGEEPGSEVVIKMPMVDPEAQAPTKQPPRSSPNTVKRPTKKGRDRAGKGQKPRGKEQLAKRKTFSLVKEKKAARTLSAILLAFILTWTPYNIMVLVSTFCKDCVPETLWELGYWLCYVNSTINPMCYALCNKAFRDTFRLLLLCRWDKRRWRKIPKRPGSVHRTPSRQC
Chain of Histamine H4 receptor (Homo sapiens) (Q9H3N8 whole entry): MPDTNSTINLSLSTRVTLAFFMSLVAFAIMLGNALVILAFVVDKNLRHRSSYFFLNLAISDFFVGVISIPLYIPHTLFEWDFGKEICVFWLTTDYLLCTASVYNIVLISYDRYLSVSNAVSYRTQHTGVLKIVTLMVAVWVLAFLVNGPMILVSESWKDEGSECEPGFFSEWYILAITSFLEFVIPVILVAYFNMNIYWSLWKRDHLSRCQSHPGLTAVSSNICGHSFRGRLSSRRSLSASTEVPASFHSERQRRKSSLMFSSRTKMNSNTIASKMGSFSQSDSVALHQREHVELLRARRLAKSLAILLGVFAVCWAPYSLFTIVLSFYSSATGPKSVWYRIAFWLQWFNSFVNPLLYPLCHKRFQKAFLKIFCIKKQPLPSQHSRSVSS

As a reminder, the inhibition is the drop in the measured response relative to a control, in per cent. On to `OCC[C@H]1C[C@@H]1c1cncc(OC[C@@H]2CCN2)c1`, for which the inhibition in [1] was 29.1%. In the data set on Mus musculus [2], the result was Active.
The term Cmax denotes the peak of the concentration-time curve. Usually Tmax stands for the time at which the peak concentration occurs. For the compound `COCC[C@H]1C[C@@H]1c1cncc(OC[C@@H]2CCN2)c1`, the values for the Cmax (in the data set on Plasma [3]; in data set [6]) were 359 ng/mL and 133 ng/mL, respectively. Moreover, the t1/2 was found to be 2.5 h in the data set with Brain and 2.4 h in the data set on Plasma [5]. Further, the time of peak concentration (Tmax) in the data set with Plasma [4] is 0.167 h. Further, the BPR in the data set on Nucleic Acid is 0.37. Further, the inhibition in [1] came out at 30.5%; in data set [7], 3.4%. For the same compound, the outcome with Mus musculus [2] was Active.
As to `CNC(=O)OCC[C@H]1C[C@@H]1c1cncc(OC[C@@H]2CCN2)c1`, the result with Mus musculus [8] was Active. Also, the inhibition was -8% in data set [9], 12.9% in data set [10], 5.7% in data set [12] and -2.7% in data set [7]. The PPB came out at 8.4% with Plasma [11] and 23.8% in the data set with Plasma [13].

The record behind these values is ChEMBL document CHEMBL2021777 (J Med Chem, 2012).
